Compound activity deposited in PubChem by NMMLSC.
Rows were chosen to be rich in hits. Some 2.3% of all compounds tested hit in one or more screens of this group.
MEKK2 mut-MEK5 = signal of MEK5 binding to mutant human MEKK2 PB1 domain. bead flow cytometry, Alexa488-MEK5 binding to MEKK2 mutant. percent response, % at 10 µM. hit rate 0.35% among 290,000; in the data active = percent response above about 24%, passing the limit was not always enough
MEKK2 WT-MEK5 = raises or lowers MEK5 binding to wildtype human MEKK2 PB1 domain | hit rate 1.1% among 290,000 | Q9Y2U5 | binding response (% of control), % at 10 µM | bead flow cytometry, Alexa488-MEK5 binding to MEKK2 WT; actives lie on both sides; in the data active = binding response below about 67% or above about 130%
MEKK3 PB1 HTS = raises or lowers MEK5 binding to the human MEKK3 PB1 domain; AID 1529; bead-based flow cytometry, Alexa488-MEK5 binding to MEKK3; actives lie on both sides; 0 = blocked by unlabeled MEK5, 100 = vehicle; hit rate 1.4% among 290,000; Q99759; binding response (% of control), % at 10 µM;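 active = binding response more than 3 SD above or below the average of its plate-row segment, actives on both sides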;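 also: Alexa488 bead fluorescence after subtracting the streptavidin-only scavenger bead signal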
ABCG2 inh = inhibitors of human ABCG2 transporter, ABCB1 counter-screen | Q9UNQ0 | IgMXP3 cells, JC-1 efflux, flow cytometry | inhibition, % at 6.6 µM | hit rate 0.1% among 190,000 | AID 1325;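 active = inhibition above 80%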;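 also: 0% = DMSO and 100% = nicardipine control wells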
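material = IgMXP3 (ABCG2) plus far-red-tagged CCRF-Adr (ABCB1) cells | amount = 3 million cells/mL, equal mix of both lines | also added = JC-1 transporter substrate | dosing = one concentration, 6.6 µM final | schedule = 10 min at 25 °C | measured by = flow cytometric JC-1 green MFI at 530 nm | read-out basis = percent efflux inhibition, scaled nicardipine 100% to DMSO 0%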
ABCB1 block = human ABCB1 inhibition, ABCG2 as counter-screen | P08183 | hit rate 0.067% among 190,000 | CCRF-Adr cells, JC-1 efflux, flow cytometry | AID 1326 | inhibition, % at 6.6 µM; in the data active = inhibition above about 40%;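 also: 0% = vehicle and 100% = reference inhibitor; higher value means more JC-1 retained so stronger ABCB1 efflux block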
MEKK2wt confirm = raises or lowers MEK5 binding to wildtype human MEKK2, retest; bead flow cytometry, Alexa488-MEK5 binding to MEKK2 WT; actives lie on both sides; AID 1892; hit rate 2.4% among 5,900; binding response (% of control), % at 10 µM; shares compounds with MEKK3 PB1 HTS; in the data active = binding response below about 16% or above about 210%; inactive = in between
MEKK2mut-MEK5 = signal of MEK5 binding to mutant human MEKK2, retest; hit rate 2% among 5,900; shares compounds with MEKK3 PB1 HTS; AID 1893; bead flow cytometry, Alexa488-MEK5 binding to MEKK2 mutant; percent response, % at 10 µM; in the data active = percent response mostly above about 71%, no sharp cut-off; inactive = mostly below about 38%;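 also: higher means compound restores mutant binding toward wildtype level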
MEKK3-MEK5 inh = confirmation of inhibitors of MEK5 binding to human MEKK3 | AID 1894 | binding response (% of control), % at 10 µM | shares compounds with MEKK3 PB1 HTS | hit rate 1.8% among 5,900 | bead flow cytometry, Alexa488-MEK5 binding to MEKK3; stronger effect = lower value;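 active = binding response below 72% of control, or above a set upper limit, though filed actives all read lower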;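 also: 100% = DMSO only wells and 0% = binding blocked by excess unlabeled MEK5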
* marks the source's active call; other numbers are inactive results; / = not tested or not shown; [ ] = remark or other dose.

SMILES	MEKK2 mut-MEK5	MEKK2 WT-MEK5	MEKK3 PB1 HTS	ABCG2 inh	ABCB1 block	MEKK2wt confirm	MEKK2mut-MEK5	MEKK3-MEK5 inh
c1ccc(OCc2nc(-c3ccccc3)no2)cc1	1.0	98.0	99.0	0.8	0.1	/	/	/
CCN(CC)CCC(c1ccc(N(C)C)cc1)c1c(O)cc(OC)cc1OC (configuration not stated)	4.0	138.0*	118.0	/	/	92.0	-8.0	98.0
C[C@@H](NC(=O)[C@@H]1Cc2ccccc2CN1)C(=O)Nc1ccc2c(c1)OCCO2	-3.0	100.0	97.0	/	/	/	/	/
COc1cc2nc(N3CCN(c4cc(C)ccc4C)CC3)nc(N)c2cc1OC	42.0*	186.0*	106.0	/	/	226.0*	75.0*	113.0
Cn1c(NC(=O)c2ccc(C(C)(C)C)cc2)cc(=O)n(C)c1=O	0.0	100.0	101.0	3.0	0.6	/	/	/
COc1ccc(CNC[C@@H](CCCCN(C)Cc2ccc(OC)cc2)N2C[C@H](c3ccccc3)N(CCc3ccc(Cl)c(Cl)c3)C(=O)C2=O)cc1	94.0*	236.0*	111.0	6.2	0.2	240.0*	100.0*	92.0
COc1ccc(NC(=S)NN2C(C)CCCC2C)cc1 (configuration not stated)	3.0	114.0	111.0	1.6	0.2	/	/	/
Cc1ccc(CNC(=O)[C@H](Cc2ccccc2)NC(=O)C2CCNCC2)cc1	1.0	105.0	104.0	/	/	/	/	/
O=C(Cn1ncn2c(cc3ccccc32)c1=O)NCCc1cccs1	1.0	102.0	103.0	/	/	/	/	/
COc1cccc(C(=O)N2CCC(n3nccc3NC(=O)CCOc3ccccc3)CC2)c1	3.0	104.0	102.0	/	/	/	/	/
COc1cc(S(=O)(=O)N2CCN(c3ccccn3)CC2)ccc1Br	1.0	95.0	99.0	/	/	/	/	/
Cc1ccc(CSc2nnc(C)c(=O)n2N)cc1	-1.0	101.0	131.0*	-8.0	0.1	102.0	2.0	100.0
CC1(c2ccccc2)CC(C)(C)N2C(=O)/C(=C3\SC(=S)NC3=O)c3cccc1c32 (configuration not stated)	-1.0	96.0	147.0*	-6.7	-1.2	95.0	-3.0	95.0
Cc1ccc(S(=O)(=O)n2ccc3c(OCCOCCNCc4ccc(F)cc4)cccc32)cc1	54.0*	225.0*	109.0	/	/	191.0	60.0	94.0
CN(/N=C/c1ccncc1)c1cnc2ccccc2n1	-2.0	88.0	74.0*[inhibitor]	8.0	1.1	104.0	3.0	104.0
CCN(CC)CCN1c2ccccc2Sc2ccc3ccccc3c21	18.0	136.0*	90.0	/	/	120.0	9.0	104.0
Cc1cc(NS(=O)(=O)c2cccs2)no1	-18.0	2.0*[inhibitor]	2.0*[inhibitor]	1.5	0.8	98.0	-1.0	98.0
Clc1cccc(N/N=C(\Cc2nc3ccccc3[nH]2)c2ccccc2)c1	5.0	138.0*	138.0*	16.6	1.0	120.0	6.0	105.0
Cc1cccc(C)c1NC(=O)CCCCCC1NC(=O)NC1C (configuration not stated)	2.0	107.0	104.0	3.0	0.4	/	/	/
Cc1ccc(C(=O)Nc2ccc(NC(=O)c3ccc(C)o3)cc2)o1	3.0	99.0	104.0	/	/	/	/	/
O=C(NCc1cccs1)c1ccc(Cl)c(S(=O)(=O)N2CCCC2)c1	-2.0	93.0	74.0*[inhibitor]	3.9	0.8	105.0	-1.0	103.0
O=C(O)c1ccc(N2CC3CC(C2)c2cccc(=O)n2C3)c(NC(=S)Nc2ccc(Cl)cc2Cl)c1 (configuration not stated)	-30.0	17.0*[inhibitor]	65.0*[inhibitor]	-1.1	-0.6	91.0	-7.0	95.0
CCN(CC)C(C(=O)Nc1ccc(C(C)C)cc1)c1ccc2c(c1)OCO2 (configuration not stated)	15.0	134.0*	118.0	1.7	0.5	117.0	6.0	101.0
COc1cccc(NC(=S)NN2C(C)CCCC2C)c1 (configuration not stated)	1.0	107.0	132.0*	-0.9	0.3	109.0	-1.0	104.0
Cc1nnc(SCc2ccccc2)n(N)c1=O	-1.0	93.0	69.0*[inhibitor]	-1.4	0.3	100.0	-2.0	103.0
SMILES	MEKK2 mut-MEK5	MEKK2 WT-MEK5	MEKK3 PB1 HTS	ABCG2 inh	ABCB1 block	MEKK2wt confirm	MEKK2mut-MEK5	MEKK3-MEK5 inh
Cc1ccc2[nH]c(=O)c(COC(=O)C3CCCCC3)cc2c1	21.0	119.0	129.0*	/	/	97.0	-18.0	96.0
CN(C)CCCNC(=O)c1ccc(-c2nc(-c3ccc(Cl)cc3)cs2)cc1	40.0	252.0*	107.0	2.6	0.4	199.0	47.0	108.0
Cc1cc2cc(CNC(=S)NCc3ccccc3)ccc2n1C	-9.0	98.0	97.0	-2.0	-0.9	/	/	/
CCN(CC)c1ccc2cc(C(C)=O)c(=O)oc2c1	4.0	104.0	104.0	3.4	0.8	/	/	/
O=C(Nc1ccc(S(=O)(=O)NCc2ccccc2)cc1)c1ccccc1[N+](=O)[O-]	0.0	106.0	158.0*	29.8	2.6	99.0	0.0	101.0
CS(=O)(=O)Nc1ccc(C2=NN(S(C)(=O)=O)C(c3ccccc3)C2)cc1 (configuration not stated)	0.0	85.0	97.0	-0.1	0.1	/	/	/
C#CCOCCOCCOCCNc1nc(N2CCN(C(=O)[C@H](CCCCN)n3cc([C@@H](N)CC(C)C)nn3)CC2)nc(N2CCN(C(=O)[C@H](Cc3ccc(O)cc3)n3cc([C@@H](N)CC(C)C)nn3)CC2)n1	38.0	151.0*	109.0	-0.7	-0.2	140.0	20.0	106.0
O=c1/c(=C/c2ccccn2)sc2nc3ccccc3n12	/	/	/	5.4	0.1	/	/	/
CCOC(=O)CCSc1nc(C)c2cc(OC)ccc2n1	2.0	90.0	72.0*[inhibitor]	0.7	-0.1	80.0	-17.0	76.0
CCOc1ccc(NC(=O)CSc2nc3ccsc3c(=O)n2CCC(=O)O)cc1	-1.0	100.0	98.0	/	/	/	/	/
CCCCN1C(=O)/C(=C/C=C2\N(C)c3ccccc3C2(C)C)SC1=S	156.0*	130.0	67.0	36.1	31.8	36.0	-58.0*[inhibitor]	41.0*
Cc1ccc(NC(=O)c2ccc(-n3cccn3)c([N+](=O)[O-])c2)cc1	-3.0	96.0	99.0	5.0	0.2	/	/	/
Cc1cccc(NC(=O)CSc2nc3nc4c(cc3c(=O)n2-c2ccccc2)CCCC4)c1	0.0	104.0	132.0*	2.6	5.9	90.0	-3.0	99.0
CCC(NC(=O)c1ccncc1)c1ccccc1 (configuration not stated)	1.0	100.0	104.0	/	/	/	/	/
Cc1cc2nnc(SCC(=O)NC3CCCCC3)n2c(N)n1	5.0	108.0	104.0	/	/	/	/	/
COc1ccc(Cl)cc1NC(=O)NC(C)C	-13.0	54.0	47.0*[inhibitor]	-2.1	-0.5	100.0	-4.0	102.0
C[C@]12CCC3C(CC[C@H]4CCCC[C@]34C)C1CC[C@@]2(O)CNCCO (some centres not stated)	27.0*	139.0*	105.0	/	/	130.0	20.0	107.0
